Bioassay records (PubChem BioAssay)
HCT116 PTEN-null = suppresses growth of cells with PTEN deletion; viability, % at 10 µM; AID 827; hit rate 1.2% among 140,000; HCT116 PTEN-null viability, CellTiter-Glo, 60 h; stronger effect = lower value;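 active = viability at or below a set limit, 4 SD under the median of all tested compounds, cut at about 3.7% in these data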;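 note: PTEN knockout HCT116 line with beta catenin targeted HCT116 as companion control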
HUVEC prolif 384 = blocks proliferation of human endothelial cells | hit rate 1.1% among 86,000 | viability, % at 10 µM (by protocol) | HUVEC proliferation, CellTiter-Glo luminescence, 72 h; stronger effect = lower value | AID 648;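 active = viability at or below 30%; inactive = viability above 30%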
H69AR growth 86K = blocks growth of human H69AR lung tumor cells; H69AR lung tumor viability, ATP luminescence, 72 h; stronger effect = lower value; viability, % at 10 µM; hit rate 6% among 85,000;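 active = viability at or below 40%; inactive = viability above 40%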;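 note: multidrug resistant small cell line overexpressing MRP-1 efflux transporter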
Lung fibro prol = blocks proliferation of human lung fibroblasts; LL 47 human lung fibroblast viability, ATP luminescence; stronger effect = lower value; hit rate 1.1% among 85,000; viability, % at 10 µM;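 active = viability at or below 50% in the single dose screen; inactive = viability above 50%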;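 note: compound exposure lasted 72 h before the ATP readout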
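Test system: LL 47 human lung fibroblasts / Incubation: 72 h compound exposure at 37 °C after overnight plating / Technique: luminescent ATP detection, CellTiter-Glo / Compound dosing: 0.1% DMSO in all compound wells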
HCT116 bCat-KO = beta-catenin-lacking colon tumor cell growth suppression | HCT116 beta-catenin knockout viability, CellTiter-Glo, 60 h; stronger effect = lower value | AID 818 | hit rate 1.5% among 140,000 | viability, % at 10 µM;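 active = viability at or under a set limit, the compound median less 4 SD, cut at about 6% in these data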
Hits are given with their value. Only a selection was taken, and hits are over-represented in it overall.

For COc1ccc(-c2cc(C(=O)Nc3nc4ccccc4s3)c3ccccc3n2)cc1OC the results were HCT116 PTEN-null inactive and HCT116 bCat-KO inactive.
Cc1cc(=O)oc2ccc(OCC(=O)N3CCC(C)CC3)cc12 was read as HCT116 PTEN-null inactive, HUVEC prolif 384 inactive, H69AR growth 86K inactive, Lung fibro prol inactive and HCT116 bCat-KO inactive.
CCC(C)(C)n1nnnc1C(c1ccc(O)c(OC)c1)N1CCN(c2nc3ccccc3s2)CC1 (stereo unspecified) was read as HCT116 PTEN-null inactive, HUVEC prolif 384 inactive, H69AR growth 86K 14, Lung fibro prol inactive and HCT116 bCat-KO inactive.
For CCCCC[n+]1ccn(C2=C([O-])c3ccccc3C(=O)/C2=N\S(=O)(=O)c2ccccc2)c1 the results were HCT116 PTEN-null inactive, HUVEC prolif 384 11, H69AR growth 86K 25, Lung fibro prol inactive and HCT116 bCat-KO 3.3.
`CCN1CCN(c2ccc(NC(=O)c3cccc(OCc4ccccc4)c3)cc2)CC1` gave HCT116 PTEN-null 3.5, HUVEC prolif 384 inactive, H69AR growth 86K inactive, Lung fibro prol inactive and HCT116 bCat-KO inactive.
Screening CCc1ccc(C(=O)N/N=C/c2cccc3ccccc23)nc1 returned HCT116 PTEN-null inactive and HCT116 bCat-KO inactive.
Screening COc1cc(/C=N/NC(=O)c2cccnc2)ccc1OS(=O)(=O)c1cc(C)ccc1C returned HCT116 PTEN-null inactive and HCT116 bCat-KO inactive.
`O=C(Nc1ccc(CN2CCOCC2)cc1)c1cc2ccccc2o1` gave HCT116 PTEN-null inactive, HUVEC prolif 384 inactive, H69AR growth 86K inactive, Lung fibro prol inactive and HCT116 bCat-KO inactive.
Cn1nc(C(=O)NC(C)(C)C)c2ccccc21 was read as HCT116 PTEN-null inactive and HCT116 bCat-KO inactive.
Screening COC(=O)CS(=O)(=O)c1nnc([C@H](Cc2ccccc2)NC(=O)OC(C)(C)C)o1 returned HCT116 PTEN-null inactive, HUVEC prolif 384 inactive, H69AR growth 86K 0.3, Lung fibro prol 0.9 and HCT116 bCat-KO inactive.
For COC(=O)c1ccc(CC(=O)c2nc3ccccc3s2)cc1 the results were HCT116 PTEN-null inactive and HCT116 bCat-KO inactive.
For Oc1ccc(Cl)cc1-c1cc(-c2ccccc2Cl)[nH]n1 the results were HCT116 PTEN-null inactive, HUVEC prolif 384 inactive, H69AR growth 86K 31, Lung fibro prol inactive and HCT116 bCat-KO inactive.
For O=C(NC1CCCCC1)N1CCCC(c2nc(-c3ccc(S(=O)(=O)N4CCCC4)cc3)no2)C1 (stereo unspecified) the results were HCT116 PTEN-null inactive, HUVEC prolif 384 inactive, H69AR growth 86K 34.6, Lung fibro prol inactive and HCT116 bCat-KO inactive.
Cc1ccc(S(=O)(=O)N2CCN(C(=O)CSc3ncc(C(F)(F)F)cc3Cl)CC2)cc1 was read as HCT116 PTEN-null inactive, HUVEC prolif 384 inactive, H69AR growth 86K 6.2, Lung fibro prol inactive and HCT116 bCat-KO inactive.
Screening CCCCNc1nc(N(C)c2ccccc2)nc(-n2ccnc2)n1 returned HCT116 PTEN-null inactive, HUVEC prolif 384 inactive, H69AR growth 86K 33.5, Lung fibro prol inactive and HCT116 bCat-KO inactive.
Screening CC1(C)CC(=O)C2=C(C1)OC(N)=C(C#N)C2C#Cc1ccccc1 (stereo unspecified) returned HCT116 PTEN-null inactive, HUVEC prolif 384 inactive, H69AR growth 86K 1.7, Lung fibro prol inactive and HCT116 bCat-KO inactive.
CC(C)(C)c1ccc(-c2nnc(SCC(=O)O)n2N)cc1 was read as HCT116 PTEN-null inactive, HUVEC prolif 384 inactive, H69AR growth 86K inactive, Lung fibro prol 44 and HCT116 bCat-KO inactive.
Screening c1ccc(CC2CCN(C3=Nc4cccc5cccc3c45)CC2)cc1 returned HCT116 PTEN-null inactive, HUVEC prolif 384 7.2, H69AR growth 86K 26, Lung fibro prol inactive and HCT116 bCat-KO inactive.
`CN(C)c1ccc(NC(=O)COC(=O)Cn2nnc3ccccc32)cc1` gave HCT116 PTEN-null inactive and HCT116 bCat-KO inactive.
Screening COc1ccc(NC(=O)Cn2nnc(C(=O)NCc3ccccc3)c2N)cc1Cl returned HCT116 PTEN-null inactive, HUVEC prolif 384 inactive, H69AR growth 86K 28, Lung fibro prol inactive and HCT116 bCat-KO inactive.
`CC(=O)Oc1c(C)cc(Cl)cc1C(=O)Nc1ccc([N+](=O)[O-])cc1Cl` gave HCT116 PTEN-null 1.8 and HCT116 bCat-KO 1.1.
For CCOc1ccc2nc(NC(=O)C3CCN(c4cnccn4)CC3)sc2c1 the results were HCT116 PTEN-null inactive, HUVEC prolif 384 inactive, H69AR growth 86K 34, Lung fibro prol inactive and HCT116 bCat-KO inactive.
`COC(=O)c1ccc(NC(=O)c2sc3nc(-c4ccccc4)cn3c2C)cc1` gave HCT116 PTEN-null inactive, HUVEC prolif 384 inactive, H69AR growth 86K 37, Lung fibro prol inactive and HCT116 bCat-KO inactive.
For COC1=C(N)C(=O)c2nc(-c3nc(C(=O)O)c(C)c(-c4ccc(OC)c(OC)c4O)c3N)ccc2C1=O the results were HCT116 PTEN-null 2.0 and HCT116 bCat-KO 2.3.
Cc1ccc(-n2c(=O)c3sccc3n(Cc3cc(=O)n4cc(Cl)ccc4n3)c2=O)cc1F was read as HCT116 PTEN-null inactive and HCT116 bCat-KO inactive.
Cc1ccc(C)c(NC(=O)C2CCCN2S(=O)(=O)c2ccc3c(c2)n(C)c(=O)c(=O)n3C)c1 (stereo unspecified) was read as HCT116 PTEN-null inactive and HCT116 bCat-KO inactive.
Screening COc1ccc(/C=C(\C#N)C(=O)Nc2cc(S(=O)(=O)N3CCCCC3)ccc2N2CCCCC2)cc1 returned HCT116 PTEN-null inactive and HCT116 bCat-KO inactive.
`CC1=NN(c2ccccc2)C(=O)C1(C)[N+](=O)[O-]` (stereo unspecified) gave HCT116 PTEN-null inactive and HCT116 bCat-KO inactive.
Cc1ccc(S(=O)(=O)N(C)c2ccc(C(=O)N3CCN(Cc4ccc5c(c4)OCO5)CC3)cc2)cc1 was read as HCT116 PTEN-null inactive, HUVEC prolif 384 inactive, H69AR growth 86K 25, Lung fibro prol inactive and HCT116 bCat-KO inactive.
CCOc1ccc(N2CCn3c2nc2c3c(=O)n(CCc3ccccc3)c(=O)n2C)cc1 was read as HUVEC prolif 384 inactive, H69AR growth 86K 15 and Lung fibro prol inactive.
Screening CCOc1cc(/C=C2/C(=N)N3OC(C)=CC3=NC2=O)ccc1OCCOc1ccccc1 returned HCT116 PTEN-null inactive, HUVEC prolif 384 inactive, H69AR growth 86K inactive, Lung fibro prol inactive and HCT116 bCat-KO inactive.
Screening C=CCN(c1cccc(C(F)(F)F)c1)S(=O)(=O)c1cccc(C(=O)OCC(=O)Nc2ccccc2)c1 returned HCT116 PTEN-null inactive and HCT116 bCat-KO inactive.
Cc1ccccc1/C=C1\CCCc2ccccc2C1=O was read as HCT116 PTEN-null inactive, HUVEC prolif 384 inactive, H69AR growth 86K inactive, Lung fibro prol inactive and HCT116 bCat-KO inactive.
Screening N#C/C(=C/c1ccc(N2CCCCCC2)o1)c1ccc(F)cc1 returned HCT116 PTEN-null inactive, HUVEC prolif 384 inactive, H69AR growth 86K 2.8, Lung fibro prol 11 and HCT116 bCat-KO inactive.
Cc1ccc2c(c1)cc(CN(Cc1ccccc1)C(=O)N(C)C)c1nnnn12 was read as HUVEC prolif 384 inactive, H69AR growth 86K inactive and Lung fibro prol inactive.
`COc1cnn(-c2ccccc2)c(=O)c1N(C)C` gave HCT116 PTEN-null inactive, HUVEC prolif 384 inactive, H69AR growth 86K inactive, Lung fibro prol inactive and HCT116 bCat-KO inactive.
